Compounds with a hit are over-represented: about 2% of the library has one in this group of screens.
CHRM1 PAM: human M1 muscarinic receptor positive allosteric modulators, primary screen, CHO-K1 cells, Fluo-8 calcium fluorescence, 1536-well | CHO-K1 hM1, ACh EC20; 0% = ACh EC20, 100% = maximal ACh | activation, % at 3 µM | 360,000 tested, 0.088% active; in the data active = activation above about 19%, passing the limit was not always enough
Target sequence (P11229 whole entry, looked up): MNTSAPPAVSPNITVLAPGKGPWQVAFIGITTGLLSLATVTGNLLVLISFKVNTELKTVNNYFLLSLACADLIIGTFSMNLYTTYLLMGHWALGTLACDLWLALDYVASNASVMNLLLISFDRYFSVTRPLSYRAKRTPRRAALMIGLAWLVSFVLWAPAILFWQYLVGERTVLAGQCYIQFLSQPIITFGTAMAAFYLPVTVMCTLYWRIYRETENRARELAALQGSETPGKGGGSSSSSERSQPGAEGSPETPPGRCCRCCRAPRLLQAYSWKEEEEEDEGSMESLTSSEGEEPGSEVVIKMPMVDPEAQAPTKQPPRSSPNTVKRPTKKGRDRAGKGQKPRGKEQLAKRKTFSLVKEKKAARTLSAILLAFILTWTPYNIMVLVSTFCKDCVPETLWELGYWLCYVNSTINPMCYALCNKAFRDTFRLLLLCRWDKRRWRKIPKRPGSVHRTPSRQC
CHRM5 PAM: human M5 muscarinic receptor positive allosteric modulators, primary screen, CHO-K1 cells, Fluo-8 calcium fluorescence | activation, % at 3 µM | CHO-K1 hM5, ACh EC20 PAM; 0% = ACh EC20, 100% = ACh EC100 | AID 624038, 2012 | 360,000 tested, 0.3% active;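 active = activation above the run cutoff, the mean activation of all test compounds plus 3 SD, cut at about 18% in these data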
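Measured by: Fluo-8 calcium fluorescence; material: human M5 receptor in CHO-K1 cells; schedule: Post-acetylcholine fluorescence recording 140 s; benchmarks: low control EC20 acetylcholine (0%), high control EC100 acetylcholine (100%); read-out: Max/basal fluorescence ratio as % of EC20–EC100 ACh window; compound: single dose, 3 µM nominal final test concentration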
M5 antag: human M5 muscarinic receptor antagonists, primary screen, CHO cells, Fluo-8 calcium fluorescence. Muscarinic acetylcholine receptor M5 (Homo sapiens), P08912. 360,000 tested, 0.59% active. CHO-hM5 cells, ACh EC80. inhibition, % at 3 µM;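 active = inhibition above a per-plate cutoff, the mean of that plate's test compounds plus 3 SD, cut at about 27% in these data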
M1 ag: human M1 muscarinic receptor agonists, primary screen, Fluo-8 calcium fluorescence, CHO-K1 cells, HTS | Muscarinic acetylcholine receptor M1 (Homo sapiens), P11229 | CHO-K1 hM1, agonist mode; 0% DMSO, 100% acetylcholine EC100 | activation, % at 3 µM | 360,000 tested, 0.33% active | AID 588814, 2011;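 active = activation above the run's mean compound activation plus 3 SD, cut at about 16% in these data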;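 note: peak over basal fluorescence ratio within a 140 s kinetic read after compound addition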
M1 antag: human M1 muscarinic receptor antagonists, primary screen, CHO-K1 cells, Fluo-8 calcium fluorescence, 1536-well; 360,000 tested, 1.3% active; Muscarinic acetylcholine receptor M1 (Homo sapiens), P11229; inhibition, % at 3 µM; CHO-K1 hM1, ACh EC80 antagonist; AID 588852, 2011;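 active = percent inhibition above its own plate's cutoff, namely the mean of that plate's compound wells plus 3 SD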;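 note: peak over basal fluorescence ratio during 140 s after agonist addition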
M5 ag: human M5 muscarinic receptor agonists, primary screen, CHO-K1 cells, Fluo-8 calcium fluorescence. Muscarinic acetylcholine receptor M5 (Homo sapiens), P08912. CHO-K1 hM5 cells; 0% DMSO wells, 100% maximal acetylcholine response. 360,000 tested, 0.19% active. activation, % at 3 µM;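 active = activation above the run's mean over test compounds plus 3 SD, cut at about 23% in these data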;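 note: signal is peak over basal fluorescence ratio across the kinetic read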
Of the large screens only hits and unclear results are named; the others gave an inactive call; ! = repeats disagree.

CCOC(=O)C1[C@H]2C(=O)N(C(C)c3ccc(OC)cc3)C[C@]23C=C[C@H]1O3 (some centres undefined)	M1 antag 69
CC(=O)c1cccc(CN(C)CC2CCCN(CCc3ccccc3C)C2)c1 (centres undefined)	M5 antag 81.2, M1 antag 99.8
Cc1cccn2c(=O)c(/C=C(\C#N)C(=O)NCc3ccco3)c(N3CCCC(C)C3)nc12 (centres undefined)	none
O=C(CN1CCOCC1)Nc1ccccc1-c1ccccc1	none
CCOc1ccc(S(=O)(=O)Nc2ccc(C(=O)NCC(c3ccco3)N(C)C)cc2)cc1 (centres undefined)	M1 antag 32
CCC(NCc1cccnc1)c1ccc(OC)c(OC)c1 (centres undefined)	none
Cc1cccc(C(=O)OC(C)C(=O)Nc2ccc(S(=O)(=O)N3CCCC3)cc2)c1O (centres undefined)	M1 antag 29.2
COc1ccc(Cl)cc1C(=O)Nc1ccc(OCC(=O)N2CCOCC2)cc1	CHRM5 PAM 18
Cc1cc(C)c(OCC(=O)Nc2cccc(NC(=O)c3ccco3)c2)c(Br)c1	none
CC(=O)c1cccc(NC(=O)N2CCCCCC2)c1	none
O=C1c2ccccc2C(c2nnnn2-c2ccc3c(c2)OCCO3)N1CCOc1ccccc1 (centres undefined)	none (no result: CHRM1 PAM, M1 ag, M1 antag)
C=CCc1ccc(OCCCCOc2ccc(C(=O)O)cc2)c(OC)c1	none
Cc1ccnc(NS(=O)(=O)c2ccc(NS(C)(=O)=O)cc2)n1	none
O=C1NC(=S)N/C1=C/c1cccc2ccccc12	none
Clc1ccc(OCc2nnc(SCCN3CCCCC3)n2Cc2ccco2)cc1	M1 antag 98.6
CCCc1nc2cc(C)c(Br)c(C)n2c1Cc1ccccc1OC	none (no result: CHRM1 PAM, M1 ag, M1 antag)
CC(C)=CCCC(C)CN(C)CCc1ccccn1 (centres undefined)	M1 antag 42
CCOC(=O)N(C)c1c(CC)nc2c(OCc3ccc(F)c(F)c3)cccn12	none
CCc1cccc(NC(=O)CC2Oc3ccccc3NC2=O)c1 (centres undefined)	none
O=C(c1c[nH]c(C(=O)C(Cl)(Cl)Cl)c1)c1ccc(F)cc1F	M5 antag 27.5
CCC[C@@H](CN1CCC[C@H]1CN1C(N)=NC[C@H]1CC(C)C)N1C[C@@H]([C@H](C)CC)N(CCCC2CCCC2)C1=N	M1 antag 59
CC(CC(=O)Nc1ccc2c(c1)c(=O)n(C)n2-c1ccc2ccccc2c1)C(F)(F)F (centres undefined)	none
COC(=O)/C=C1\OCc2ccc(C)cc21	CHRM5 PAM 18.5 (no result: CHRM1 PAM, M1 ag, M1 antag)
O=c1c2ccccc2nc2sc(Nc3cccc(Cl)c3)nn12	CHRM5 PAM 20
CCN(CC)CCn1c2c(c(SCC(=O)Nc3ccc(C(C)C)cc3)nc1=O)CCCC2	none
CCC1CCCCN1S(=O)(=O)c1ccc(NC(=O)c2ccncc2)cc1 (centres undefined)	M1 antag 34
Cc1cc(C)nc(SCC(=O)Nc2ccnc3ccccc23)n1	M5 antag 35
C[N+]1(CC(=O)Nc2ccc(F)cc2)CCN(C(=O)c2ccco2)CC1	M1 antag 56.2
Cc1ccc(S(=O)(=O)N2C3CCCCC3O[C@H]2CC(=O)OCc2ccccc2)cc1 (some centres undefined)	none (no result: CHRM1 PAM, M1 ag, M1 antag)
CC1CCN(CCCCOc2ccccc2Br)CC1	none
O=C(c1cc(COc2cccc(C(F)(F)F)c2)on1)N1CCC(c2ccccc2)CC1	none
Cc1ccc(NC(=O)c2ccc(Nc3ccccc3F)nc2)cc1	none
O=C(c1cc(COc2cccc(C(F)(F)F)c2)on1)N1CCC(c2ccncc2)CC1	M1 antag 38
CN(C)C1=NC[C@H](Cc2ccccc2)N1CCCC1CCCC1	none
CCCC(=O)NC(=S)Nc1ccc(S(=O)(=O)Nc2ccc(OCC)cc2)cc1	M1 ag 28, M5 ag 25
CCc1nc2c(OCc3ccc(F)c(F)c3)cccn2c1N(C)C(=O)C1CC1	M1 antag 25
NC(c1ccccc1)c1csc(Nc2cc(Oc3ccccc3)ncn2)n1 (centres undefined)	M1 antag 60
CC(C)Cn1c(NCCN(C)C)nc2c1c(=O)[nH]c(=O)n2C	none
CCC[C@@H](CN1CCC[C@H]1CN1C(N)=NC[C@H]1C(C)C)N1C[C@@H]([C@H](C)CC)N(CCCC2CCCC2)C1=N	none
COc1ccc(C2C(C(=O)N3CCN(C)CC3)c3ccccc3C(=O)N2C2CCCCC2)cc1 (centres undefined)	CHRM5 PAM 22.2
CC(C)Cn1nc(C(=O)Nc2nnc(C3CC3)s2)c2ccccc2c1=O	none
CC1(C(=O)NS(=O)(=O)c2cccc(F)c2)CCN1C(=O)Cc1cccs1 (centres undefined)	none
CCc1ccc(OC(C)C(=O)Nc2ccc(S(=O)(=O)Nc3nccs3)cc2)cc1 (centres undefined)	M1 ag 17
O=C(CN1CCCCC1)Nc1ccccc1-c1ccccc1	M5 antag 45, M1 antag 101
OC(c1cccc(OCc2ccccc2)c1)c1nnc(-c2ccccc2)o1 (centres undefined)	M5 antag 28.1
Cn1nc(C(F)(F)F)c(C(=O)Nc2ccc(F)cc2F)c1Sc1cccc(C(F)(F)F)c1	M1 antag 34
COc1cc(NC(=O)CN2C(=O)COc3ccccc32)cc(OC)c1	none
CN1CCN(c2nc3cc(N4CCOCC4)ccc3s2)CC1	none

Screening results (PubChem)
